Rows were chosen to be rich in hits. Some 4.1% of all compounds tested hit in one or more screens of this group.
KCNQ1 pot = human KCNQ1 channel potentiation or activation | AID 2648 | CHO-K1 KCNQ1, thallium flux FluxOR fluorescence; active compounds read high | B-score at 10 µM | hit rate 0.35% among 310,000;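 active = fluorescence ratio B-score, a plate-corrected score, at least three library SD, with initial intensity B-score within 5 SD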
Target sequence (P51787 whole entry, looked up): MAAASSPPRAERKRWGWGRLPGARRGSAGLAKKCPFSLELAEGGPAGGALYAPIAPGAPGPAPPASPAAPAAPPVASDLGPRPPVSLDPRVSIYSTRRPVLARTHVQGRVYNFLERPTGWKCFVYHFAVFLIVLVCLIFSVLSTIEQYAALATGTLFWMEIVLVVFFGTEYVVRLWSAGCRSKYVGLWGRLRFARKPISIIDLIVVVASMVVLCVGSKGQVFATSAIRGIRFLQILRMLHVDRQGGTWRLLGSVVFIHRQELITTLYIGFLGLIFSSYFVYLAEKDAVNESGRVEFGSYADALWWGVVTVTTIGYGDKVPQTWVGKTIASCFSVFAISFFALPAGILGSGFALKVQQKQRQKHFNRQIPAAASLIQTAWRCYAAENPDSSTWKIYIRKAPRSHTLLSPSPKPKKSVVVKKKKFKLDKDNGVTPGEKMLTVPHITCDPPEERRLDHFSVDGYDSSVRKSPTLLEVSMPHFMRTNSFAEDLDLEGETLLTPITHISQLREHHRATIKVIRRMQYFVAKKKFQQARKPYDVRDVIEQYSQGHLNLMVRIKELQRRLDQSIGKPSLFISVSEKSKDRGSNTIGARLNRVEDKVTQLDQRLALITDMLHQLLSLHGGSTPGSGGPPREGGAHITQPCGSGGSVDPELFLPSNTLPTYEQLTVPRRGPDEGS
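Material: CHO-K1 cells stably expressing KCNQ1. Medium: assay buffer for compound exposure, DMSO matched across wells. Reagent: K+/Tl+ depolarizing stimulus. Compound dosing: single-concentration screen. Times: 37 °C overnight plating, 90-min dark dye load, 20-min compound pretreatment. Technique: FluxOR Tl+ flux fluorescence.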
KCNK9 block = human KCNK9 channel inhibition | Q9NPC2 | HEK293 KCNK9, FluxOR thallium flux fluorescence; active compounds read low | B-score at 10 µM | hit rate 1.2% among 310,000;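 active = ratio B-score over 3 SD below the library mean, with starting fluorescence within 5 SD of its mean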;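 also: negative B-score means less thallium flux so channel inhibition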
KCC2 mod = modulates chloride dependent transport by human KCC2. Q9H2X9. KCC2 cells, thallium flux FluoZin-2 fluorescence. B-score of Tl+ flux slope (higher = more flux/activation; lower = inhibition) at 10 µM. hit rate 2.2% among 190,000. AID 1456;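 active = thallium flux slope and its plate-corrected score both differing from the plate sample mean at a set confidence after two filtering rounds, in either direction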;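 also: slope of fluorescence scaled to starting intensity during 10 to 20 s after thallium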
KCNK3 block = human KCNK3 channel inhibition, primary screen. B-score at 10 µM. CHO-KCNK3 thallium flux, FluxOR fluorescence; active compounds read low. O14649. hit rate 0.84% among 340,000;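 active = B-score under library mean minus 4 SD, starting fluorescence ratio at most library mean plus 5 SD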;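 also: more negative B-score means stronger inhibition of thallium flux through KCNK3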
hERG rescue = compounds protecting human hERG from proarrhythmic drug block | Q12809 | CHO-hERG, FluxOR thallium flux, dofetilide IC70 present | activation (rescue from dofetilide block), less the hit threshold, % at 10 µM | hit rate 0.51% among 310,000;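 active = activation above the mean of controls blocked by dofetilide plus 5 SD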;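 also: thallium influx through hERG after potassium depolarization seen as dye fluorescence rise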
KCNQ1 inh = blocks the human KCNQ1 potassium channel; P51787; CHO-K1 KCNQ1, FluxOR thallium flux fluorescence; active compounds read high; B-score at 10 µM; hit rate 1.3% among 310,000;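 active = compounds whose thallium flux B-score, printed positive for inhibition, exceeds three library SD while starting fluorescence stays within three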;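 also: channel opened by potassium depolarization with thallium stimulus after 20 min compound exposure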
The depositor's hits bear a star; i = inactive; . = not tested or not shown.

SMILES	KCNQ1 pot	KCNK9 block	KCC2 mod	KCNK3 block	hERG rescue	KCNQ1 inh
CCC(=O)Nc1ccc(S(=O)(=O)Nc2c(C)nc3nc[nH]n3c2=O)cc1	i	i	.	i	-8	i
Cc1ccc2nc(C3CCN(S(=O)(=O)c4ccc5ccccc5c4)CC3)[nH]c2c1	8*	i	.	i	-5	i
CCc1ccc(NC(=O)C(=O)NNC(=O)COc2cccc(OC)c2)cc1	28*	i	18*	i	7.2*	i
COc1ccccc1-n1cnnc1SCC(=O)NC1CCS(=O)(=O)C1 (centres undefined)	i	i	-0.59	i	-7	i
Cc1noc(C)c1COc1ccccc1C(=O)NNC(=O)c1ccccc1	i	i	.	i	-8	i
Cc1noc(C)c1S(=O)(=O)N1CCN(c2ccc(Cl)cc2)CC1	i	i	.	i	-3	i
CC(C)Cn1c(=O)c(C(=O)N/N=C/c2cccc(F)c2)c(O)c2ccccc21	9*	i	0.8	i	-11	i
COc1ccc(N2CC(C(=O)N3CCC(c4nc5ccccc5[nH]4)CC3)CC2=O)cc1 (centres undefined)	i	i	.	i	1	i
CCOc1ccc(-n2c(-c3ccccc3)c[n+]3c2CCC3)cc1	i	i	-0.31	i	-26	i
Cc1ccc(C(C(=O)NC(C)(C)C)N(Cc2cccnc2)C(=O)C(=O)NC2CCCCC2)o1 (centres undefined)	i	i	0.44	i	33*	i
COC(=O)c1ccc(C)cc1	.	.	.	i	.	.
Cc1ccccc1NC(=S)NC1CCCC1	i	i	.	i	-1	i
O=C(NCCc1c[nH]c2ccccc12)Nc1ccccc1	i	-6.9*	-0.055	i	-11	i
Cc1cccc(-n2ncc(C(=O)NC3CCCC3)c2C2CCN(C(=O)OC(C)(C)C)CC2)c1	i	i	.	i	-5	i
COc1cc(OC)c(C2SCCS2)c(OC)c1	i	i	0.6	i	-6	i
COc1ccc(CCNC2CC(=O)N(CCc3ccccc3)C2=O)cc1 (centres undefined)	i	i	0.75	i	7.1*	i
Cc1cc(/C=C2\SC(=S)NC2=O)c(C)n1-c1ccc(O)cc1	i	i	-5.5*	i	-22	i
O=C1C(Cl)=C(N2CCCC2)C(=O)N1c1ccccc1F	i	i	.	i	-9	i
CCOC(=O)c1c(NS(=O)(=O)Cc2ccccc2)sc2c1CCCC2	i	i	144*	i	78*	i
Cc1cc(N2C(=O)C(O)=C(C(=O)c3ccc(C)o3)C2c2cccs2)no1 (centres undefined)	i	i	-3*	i	-1	i
CCCn1c(=O)c(C(=O)NNC(=O)c2ccc(Cl)cc2Cl)c(O)c2ccccc21	i	i	.	i	-7	i
O=C(NC1CCCCC1)NC12CC3CC(CC(C3)C1)C2	i	i	1.1	i	-5	i
COc1ccc(NC(=O)c2ccc3ccccc3c2)cc1NS(=O)(=O)c1ccc(F)cc1	i	i	-1	i	-8	i
CCN1C(=O)[C@H]2[C@@H](c3ccc(C)cc3)N3C(=O)N(c4ccc(C(F)(F)F)cc4)C(=O)[C@@]3(CC(C)C)[C@H]2C1=O	i	-7.6*	.	i	-7	i
Cc1nnc(NC(=O)c2cccc(S(=O)(=O)N3CC(c4ccccc4)CC3=O)c2)s1 (centres undefined)	i	i	-3.2	i	-7	i
SMILES	KCNQ1 pot	KCNK9 block	KCC2 mod	KCNK3 block	hERG rescue	KCNQ1 inh
O=C(C1CCN(C2CC(=O)N(c3cccc(Cl)c3)C2=O)CC1)N1CCCC1 (centres undefined)	i	i	-0.59	i	-5	i
Cc1cccc(Nc2ccc(S(=O)(=O)N3CCOCC3)cc2[N+](=O)[O-])c1	.	.	.	i	.	.
CC(C)(C)c1cc(O)c(C(C)(C)C)cc1O	8*	-8.5*	.	.	-9	i
COc1ccc(-n2c(SCC(=O)N3CCCCC3)nnc2-c2cccnc2)cc1	i	i	0.23	i	6.4*	i
COn1c(SC(C)C)nc2ccccc2c1=O	i	i	0.23	i	-10	i
S=C(N/N=C/c1ccccc1Cl)Nc1ccccc1	i	i	16*	i	-4	i
CCOc1cc(C(=S)N2CCCC2)ccc1OC(=O)Cc1ccc(F)cc1	i	i	-4.4	i	-13	i
